These results are taken from ChEMBL document CHEMBL4033747, “Design and synthesis of a novel inhibitor of T. Viride chitinase through an in silico target fishing protocol” (Bioorg Med Chem Lett, 2017).

Molecules are shown by their SMILES. pIC50, pKi: −log10 of the molar value. Converted amounts (≈) assume the structure as drawn.

What is called pIC50 is the IC50 on a negative log10 scale, so that one unit is a factor of ten. Broadly, the pKi is the Ki on a negative log10 scale, so that one unit is a factor of ten. The low end stands for a high Ki, the high end for a low Ki. What is called MIC90 is the lowest concentration that inhibits either 90% of growth or 90% of the strains tested, depending on the study.

One experiment addresses Chitinase (Hypocrea rufa, UniProt D2K848). As to the kind of experiment: Inhibition of Trichoderma viride chitinase incubated for 10 mins to 3 hrs using 4-nitrophenyl N-acetyl-beta-D-glucosaminide substrate by spectrophotometry. Summed up:
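Commercial Trichoderma viride chitinase preincubated with varying inhibitor concentrations directly in the reading plate, room temperature, 3 h. Substrate 4-nitrophenyl N-acetyl-β-D-glucosaminide then added. […] IC50 and Ki calculated from these readings.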

The test system of another experiment is Candida parapsilosis. The experiment in a line: Antifungal activity against Candida parapsilosis incubated for 24 hrs by visual and spectrophotometry method. It is filed as functional. Conditions: Lodderomyces parapsilosis.
A further experiment concerns Candida albicans. As to the kind of experiment: Antifungal activity against Candida albicans incubated for 24 hrs by visual and spectrophotometry method. It is filed as functional.
For another experiment, the system named is Pichia kudriavzevii. The experiment in a line: Antifungal activity against Candida krusei incubated for 24 hrs by visual and spectrophotometry method. It counts as functional.
The test system of experiment [1] is Meyerozyma guilliermondii. The experiment in a line: Antifungal activity against Candida guillermondii incubated for 24 hrs by visual and spectrophotometry method. It counts as functional.
The next experiment relates to Kluyveromyces marxianus. The experiment in a line: Antifungal activity against Candida kefyr incubated for 24 hrs by visual and spectrophotometry method. It is filed as functional.
The next experiment concerns Candida tropicalis. The experiment in a line: Antifungal activity against Candida tropicalis incubated for 24 hrs by visual and spectrophotometry method. It is filed as functional.
For another experiment, the system named is Nakaseomyces glabratus. As to the kind of experiment: Antifungal activity against Candida glabrata incubated for 24 hrs by visual and spectrophotometry method. It counts as functional.

Sequence of Chitinase (D2K848 whole entry): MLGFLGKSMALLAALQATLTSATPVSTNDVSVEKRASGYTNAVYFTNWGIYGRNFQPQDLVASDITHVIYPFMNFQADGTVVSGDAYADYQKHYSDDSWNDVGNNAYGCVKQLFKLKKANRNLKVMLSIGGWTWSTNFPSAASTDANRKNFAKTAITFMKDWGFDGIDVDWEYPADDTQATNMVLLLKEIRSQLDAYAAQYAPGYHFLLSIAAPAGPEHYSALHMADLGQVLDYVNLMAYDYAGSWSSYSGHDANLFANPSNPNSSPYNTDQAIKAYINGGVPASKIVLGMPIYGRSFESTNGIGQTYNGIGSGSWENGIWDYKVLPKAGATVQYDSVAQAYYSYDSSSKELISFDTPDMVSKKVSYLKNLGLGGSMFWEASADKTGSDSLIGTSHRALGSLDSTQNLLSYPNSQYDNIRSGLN

At Chitinase, `C/C=C/CNC(=N)NCCCCCCN1CCCCCCCCNC(=N)NC1=O` had a pIC50 of 3.95 and a pKi of 4.45.

On Chitinase, `C/C=C/CNC(=N)NCCCCCCCCN1CCCCCCCCNC(=N)NC1=O` gave a pIC50 of 3.80 and a pKi of 4.29.

Take `C#CCNC(=N)NCCCCCCN1CCCCCCCCNC(=N)NC1=O`: on Chitinase, the pIC50 is 4.01 and the pKi was 4.50.

Consider `C/C=C/CNC(=N)NCCCCCCCCN1CCCCCOc2ccccc2CNC(=N)NC1=O`, for which, on Chitinase, the pIC50 was 4.26 and the pKi is 4.75.

For `C/C=C/CNC(=N)NCCCCCCCCN1CCCCCCOc2ccccc2CNC(=N)NC1=O`, the MIC90 with Candida parapsilosis was 2 µg/mL (≈ 3.89 µM); with Candida albicans it was 4 µg/mL (≈ 7.79 µM); in the experiment with Pichia kudriavzevii, 4 µg/mL (≈ 7.79 µM); in experiment [1] it was 2 µg/mL (≈ 3.89 µM); with Kluyveromyces marxianus, 2 µg/mL (≈ 3.89 µM); against Candida tropicalis it was 1 µg/mL (≈ 1.95 µM). Moreover, in the experiment on Nakaseomyces glabratus, the MIC90 is 16 µg/mL (≈ 31.1 µM). For the same molecule, the pIC50 at Chitinase is 4.45. Further, the pKi on Chitinase is 4.85.

At Chitinase, `C=C(C)CNC(=N)NCCCCCCN1CCCCCCCCNC(=N)NC1=O` gave a pIC50 of 3.97 and a pKi of 4.46.

At Chitinase, `N=C(NCCCCCCCCN1CCCCCCCCNC(=N)NC1=O)NCC1CC1` had a pIC50 of 3.89 and a pKi of 4.38.

Consider `CNC(=O)NC(=N)NCCCCCCCCN1CCCCCCOc2ccccc2CNC(=N)NC1=O`, for which the MIC90 is 25 µg/mL (≈ 48.4 µM) in the experiment with Candida parapsilosis; 25 µg/mL (≈ 48.4 µM) in the experiment on Candida albicans; 12 µg/mL (≈ 23.2 µM) in the experiment with Pichia kudriavzevii; 25 µg/mL (≈ 48.4 µM) in experiment [1]; 6 µg/mL (≈ 11.6 µM) against Kluyveromyces marxianus; 12 µg/mL (≈ 23.2 µM) against Candida tropicalis. Also, in the experiment on Nakaseomyces glabratus, the MIC90 stood at 25 µg/mL (≈ 48.4 µM). At Chitinase, this molecule showed a pIC50 of 6.17. The molecule further gave a pKi on Chitinase of 6.66.

Take `CCNC(=N)NCCCCCCN1CCCCCCCCNC(=N)NC1=O`: on Chitinase, the pIC50 is 3.85 and the pKi is 4.34.
